# Data reported in ChEMBL document CHEMBL1121917, “Structure--activity relationships in a broad-spectrum anthelmintic series. Acid chloride phenylhydrazones. 1. Aryl substitutions and chloride variations” (1981).
# Key:
# [1] = organism: Mus musculus; experiment: Percent clearance of Nematospiroides dubius from mouse after oral treatment of 0.47 mg/mouse/day; type: functional
# Outline: (§1)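 Mice naturally carrying Syphacia obvelata were experimentally infected with Nematospiroides dubius and Hymenolepis nana, then grouped after a 2-week prepatency. Finely ground compound was suspended in aqueous 0.10% carboxymethylcellulose, 0.04% polysorbate 80 and 0.0042% polyparaben, and 0.1 mL was given orally by cannula once daily for 4 days to five mice. Necropsy followed 2 days later, scoring presence or absence of each parasite. Control clearance was subtracted from the treated clearance.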
# [2] = organism: Mus musculus; experiment: Percent clearance of Hymenolepis nana from mouse after oral treatment of 0.47 mg/mouse/day; type: functional; outline: as §1
# [3] = test system: Ovis aries; experiment: Percent reduction in Oesophagostomum eggs per gram, after treatment with 300 mg/kg dose of compound in sheep perorally; type: functional, Egg; conditions: route oral
# Outline: (§2)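 Naturally parasitized lambs were dosed orally at the stated mg/kg. Dosing was either as a suspension of finely ground compound by stomach tube, or as ground compound weighed into gelatin capsules and given by balling gun. Activity was scored by the clinical test method: the decrease in posttreatment helminth eggs per gram.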
# [4] = organism: Canis familiaris; experiment: Percent reduction in Ancylostoma eggs per gram, after treatment with 275 mg/dog dose of compound in a single treatment; type: functional, Canis lupus familiaris, Egg
# Outline: (§3)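 Dogs naturally infected with Toxascaris leonina were experimentally infected with mixed Ancylostoma caninum and Uncinaria stenocephala larvae. Finely ground compound was given orally in gelatin capsules. Fecal egg counts were taken three times before and three times after treatment, and activity was taken as the fall in egg counts.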
# [5] = test system: Ovis aries; experiment: Percent reduction in Ostertagia eggs per gram, after treatment with 100 mg/kg dose of compound in sheep perorally; type: functional, Egg; conditions: route oral; outline: as §2
# [6] = test system: Ovis aries; experiment: Percent reduction in Strongyloides eggs per gram, after treatment with 300 mg/kg dose of compound in sheep perorally; type: functional, Egg; conditions: route oral
# Outline: (§4)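 Naturally parasitized lambs, dosed orally either with a suspension by stomach tube or with finely ground compound in gelatin capsules by balling gun. Activity was scored by the clinical test method, meaning a significant fall in helminth egg counts after treatment.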
# [7] = test system: Ovis aries; experiment: Percent reduction in Trichuris eggs per gram, after treatment with 400 mg/kg dose of compound in sheep perorally; type: functional, Egg; conditions: route oral
# [8] = test system: Ovis aries; experiment: Percent reduction in Trichostrongylus eggs per gram, after treatment with 400 mg/kg dose of compound in sheep perorally; type: functional, Egg; conditions: route oral
# [9] = test system: Ovis aries; experiment: Percent reduction in Trichuris eggs per gram, after treatment with 100 mg/kg dose of compound in sheep perorally; type: functional, Egg; conditions: route oral
# [10] = test system: Ovis aries; experiment: Percent reduction in Nematodirus eggs per gram, after treatment with 150 mg/kg dose of compound in sheep perorally; type: functional, Egg; conditions: route oral; outline: as §2
# [11] = test system: Ovis aries; experiment: Percent reduction in Haemonchus eggs per gram, after treatment with 150 mg/kg dose of compound in sheep perorally; type: functional, Egg; conditions: route oral
# Outline: (§5)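 Naturally parasitized lambs received compound orally, either as the aqueous suspension by stomach tube or as finely ground powder in gelatin capsules by balling gun. Activity was judged by the clinical test method, as a significant decrease in posttreatment helminth egg counts.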
# [12] = organism: Canis familiaris; experiment: Percent reduction in Ancylostoma eggs per gram, after treatment with 200 mg/dog dose of compound in a single treatment; type: functional, Canis lupus familiaris, Egg; outline: as §3
# [13] = test system: Ovis aries; experiment: Percent reduction in Ostertagia eggs per gram, after treatment with 300 mg/kg dose of compound in sheep perorally; type: functional, Egg; conditions: route oral; outline: as §4
# [14] = organism: Canis familiaris; experiment: Percent reduction in Uncinaria eggs per gram, after treatment with 200 mg/dog dose of compound in a single treatment; type: functional, Canis lupus familiaris, Egg
# Outline: (§6)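 Dogs naturally infected with Toxascaris leonina were experimentally infected with mixed Ancylostoma caninum and Uncinaria stenocephala larvae. Finely ground compound was given orally in gelatin capsules. Three egg count determinations were made before and three after treatment in each experiment.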
# [15] = organism: Canis familiaris; experiment: Percent reduction in Uncinaria eggs per gram, after treatment with 250 mg/dog dose of compound in a single treatment; type: functional, Canis lupus familiaris, Egg
# [16] = organism: Mus musculus; experiment: Percent clearance of Nematospiroides dubius from mouse oral treatment of 0.25 mg/mouse/day of compound; type: functional; outline: as §1
# [17] = organism: Mus musculus; experiment: Percent clearance of Syphacaia obvelata from mouse after oral treatment of 0.25 mg/mouse/day of compound; type: functional; outline: as §1
# [18] = test system: Ovis aries; experiment: Percent reduction in Nematodirus eggs per gram, after treatment with 200 mg/kg dose of compound in sheep perorally; type: functional, Egg; conditions: route oral; outline: as §2
# [19] = test system: Ovis aries; experiment: Percent reduction in Haemonchus eggs per gram, after treatment with 300 mg/kg dose of compound in sheep perorally; type: functional, Egg; conditions: route oral; outline: as §2
# [20] = test system: Ovis aries; experiment: Percent reduction in Trichuris eggs per gram, after treatment with 200 mg/kg dose of compound in sheep perorally; type: functional, Egg; conditions: route oral
# [21] = test system: Ovis aries; experiment: Percent reduction in Trichostrongylus eggs per gram, after treatment with 200 mg/kg dose of compound in sheep perorally; type: functional, Egg; conditions: route oral
# [22] = test system: Ovis aries; experiment: Percent reduction in Trichuris eggs per gram, after treatment with 150 mg/kg dose of compound in sheep perorally; type: functional, Egg; conditions: route oral
# [23] = organism: Canis familiaris; experiment: Percent reduction in Toxascaris eggs per gram, after treatment with 200 mg/dog dose of compound in a single treatment; type: functional, Canis lupus familiaris, Egg; outline: as §6
# [24] = test system: Ovis aries; experiment: Percent reduction in Nematodirus eggs per gram, after treatment with 400 mg/kg dose of compound in sheep perorally; type: functional, Egg; conditions: route oral; outline: as §2
# [25] = test system: Ovis aries; experiment: Percent reduction in Strongyloides eggs per gram, after treatment with 400 mg/kg dose of compound in sheep perorally; type: functional, Egg; conditions: route oral; outline: as §4
# [26] = test system: Ovis aries; experiment: Percent reduction in Moniezia eggs per gram, after treatment with 150 mg/kg dose of compound in sheep perorally; type: functional, Egg; conditions: route oral; outline: as §2
# [27] = test system: Ovis aries; experiment: Percent reduction in Trichostrongylus eggs per gram, after treatment with 300 mg/kg dose of compound in sheep perorally; type: functional, Egg; conditions: route oral
# [28] = test system: Ovis aries; experiment: Percent reduction in Haemonchus eggs per gram, after treatment with 100 mg/kg dose of compound in sheep perorally; type: functional, Egg; conditions: route oral; outline: as §5
# [29] = test system: Ovis aries; experiment: Percent reduction in Trichuris eggs per gram, after treatment with 300 mg/kg dose of compound in sheep perorally; type: functional, Egg; conditions: route oral
# [30] = test system: Ovis aries; experiment: Percent reduction in Ostertagia eggs per gram, after treatment with 150 mg/kg dose of compound in sheep perorally; type: functional, Egg; conditions: route oral; outline: as §2
# [31] = test system: Ovis aries; experiment: Percent reduction in Trichostrongylus eggs per gram, after treatment with 150 mg/kg dose of compound in sheep perorally; type: functional, Egg; conditions: route oral
# [32] = test system: Ovis aries; experiment: Percent reduction in Oesophagostomum eggs per gram, after treatment with 100 mg/kg dose of compound in sheep perorally; type: functional, Egg; conditions: route oral; outline: as §2
# [33] = test system: Ovis aries; experiment: Percent reduction in Haemonchus eggs per gram, after treatment with 400 mg/kg dose of compound in sheep perorally; type: functional, Egg; conditions: route oral; outline: as §2
# [34] = test system: Ovis aries; experiment: Percent reduction in Nematodirus eggs per gram, after treatment with 100 mg/kg dose of compound in sheep perorally; type: functional, Egg; conditions: route oral; outline: as §2
# [35] = test system: Ovis aries; experiment: Percent reduction in Oesophagostomum eggs per gram, after treatment with 150 mg/kg dose of compound in sheep perorally; type: functional, Egg; conditions: route oral; outline: as §2
# [36] = test system: Ovis aries; experiment: Percent reduction in Strongyloides eggs per gram, after treatment with 100 mg/kg dose of compound in sheep perorally; type: functional, Egg; conditions: route oral; outline: as §4
# [37] = test system: Ovis aries; experiment: Percent reduction in Ostertagia eggs per gram, after treatment with 200 mg/kg dose of compound in sheep perorally; type: functional, Egg; conditions: route oral; outline: as §4
# [38] = test system: Ovis aries; experiment: Percent reduction in Oesophagostomum eggs per gram, after treatment with 200 mg/kg dose of compound in sheep perorally; type: functional, Egg; conditions: route oral; outline: as §2
# [39] = test system: Ovis aries; experiment: Percent reduction in Nematodirus eggs per gram, after treatment with 300 mg/kg dose of compound in sheep perorally; type: functional, Egg; conditions: route oral; outline: as §2
# [40] = test system: Ovis aries; experiment: Percent reduction in Cooperia eggs per gram, after treatment with 100 mg/kg dose of compound in sheep perorally; type: functional, Egg; conditions: route oral; outline: as §5
# [41] = test system: Ovis aries; experiment: Percent reduction in Trichostrongylus eggs per gram, after treatment with 100 mg/kg dose of compound in sheep perorally; type: functional, Egg; conditions: route oral
# Outline: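 Lambs naturally parasitized with helminths. Finely ground compound was given orally, either as an aqueous suspension by stomach tube or weighed into gelatin capsules given by balling gun. Activity was assessed by the clinical test method: the reduction in helminth egg counts after treatment.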
# [42] = test system: Ovis aries; experiment: Percent reduction in Ostertagia eggs per gram, after treatment with 400 mg/kg dose of compound in sheep perorally; type: functional, Egg; conditions: route oral; outline: as §4
# [43] = organism: Canis familiaris; experiment: Percent reduction in Uncinaria eggs per gram, after treatment with 275 mg/dog dose of compound in a single treatment; type: functional, Canis lupus familiaris, Egg
# [44] = test system: Ovis aries; experiment: Percent reduction in Strongyloides eggs per gram, after treatment with 150 mg/kg dose of compound in sheep perorally; type: functional, Egg; conditions: route oral; outline: as §4
# [45] = test system: Ovis aries; experiment: Percent reduction in Haemonchus eggs per gram, after treatment with 200 mg/kg dose of compound in sheep perorally; type: functional, Egg; conditions: route oral; outline: as §2
# [46] = organism: Canis familiaris; experiment: Percent reduction in Ancylostoma eggs per gram, after treatment with 250 mg/dog dose of compound in a single treatment; type: functional, Canis lupus familiaris, Egg; outline: as §3
# [47] = test system: Ovis aries; experiment: Percent reduction in Strongyloides eggs per gram, after treatment with 200 mg/kg dose of compound in sheep perorally; type: functional, Egg; conditions: route oral; outline: as §4
# [48] = organism: Canis familiaris; experiment: Percent reduction in Trichuris eggs per gram, after treatment with 200 mg/dog dose of compound in a single treatment; type: functional, Canis lupus familiaris, Egg
compound,measurement,setting,value
Cl/C(=N\Nc1ccccc1)c1ccc(Br)cc1,Parasite_Clearance,[1],100%
same,Parasite_Clearance,[2],100%
Cc1ccc(/C(Cl)=N/Nc2ccccc2)cc1,Reduction,[3],100%
same,Reduction,[4],100%
same,Reduction,[5],96%
same,Reduction,[6],100%
same,Reduction,[7],0%
same,Reduction,[8],100%
same,Reduction,[9],29%
same,Reduction,[10],100%
same,Reduction,[11],100%
same,Reduction,[12],100%
same,Reduction,[13],100%
same,Reduction,[14],100%
same,Reduction,[15],100%
same,Parasite_Clearance,[16],20%
same,Parasite_Clearance,[17],100%
same,Reduction,[18],100%
same,Reduction,[19],100%
same,Reduction,[20],0%
same,Reduction,[21],100%
same,Reduction,[22],25%
same,Reduction,[23],100%
same,Reduction,[24],100%
same,Reduction,[25],100%
same,Reduction,[26],100%
same,Reduction,[27],100%
same,Reduction,[28],84%
same,Reduction,[29],0%
same,Reduction,[30],100%
same,Reduction,[31],98%
same,Reduction,[32],100%
same,Reduction,[33],100%
same,Reduction,[34],100%
same,Reduction,[35],79%
same,Reduction,[36],99%
same,Reduction,[37],100%
same,Reduction,[38],100%
same,Reduction,[39],100%
same,Reduction,[40],100%
same,Reduction,[41],73%
same,Reduction,[42],100%
same,Reduction,[43],99.8%
same,Reduction,[44],100%
same,Reduction,[45],100%
same,Reduction,[46],100%
same,Reduction,[47],37%
same,Reduction,[48],100%
